Laboratory results taken from ChEMBL document CHEMBL1123999, “Synthesis and antiviral activity of certain 4- and 4,5-disubstituted 7-[(2-hydroxyethoxy)methyl]pyrrolo[2,3-d]pyrimidines” (J Med Chem, 1988).

Experiments:
[1] = Cytotoxicity against uninfected monkey kidney cells (BSC-1); type: functional, cell-based; details: Cercopithecidae
Outline: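 Uninfected BSC-1 (African green monkey kidney) monolayers, grown in MEM with Earle salts plus 10% FBS, in the HSV-1 plaque assay. Cytopathology was scored visually at 35- and 60-fold magnification, on a 0 to 4+ scale, on the day of staining for plaques. I50 was taken from regression of percent inhibition against log concentration.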

Human betaherpesvirus 5 [2] = test: Inhibitory concentration against human cytomegalovirus (HCMV) in plaque reduction assay; type: functional, organism-based
Outline: (§1)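 HFF monolayers were infected with the Towne strain of HCMV (plaque-purified isolate P0), about 50 PFU in a 0.2 mL inoculum. Compounds were dissolved in the overlay medium, with 100 μM the highest concentration tested. Plaques were counted. I50 was taken from linear regression of percent inhibition against log concentration. Acyclovir, ganciclovir and vidarabine served as positive controls.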

HFF = test: Cytotoxicity against uninfected human foreskin fibroblast(HFF cells); type: functional, cell-based
Outline: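 Uninfected HFF monolayers in the HCMV plaque assay. Drug-induced cytopathology was scored visually at 35- and 60-fold magnification, on a 0 to 4+ scale, on the day of staining for plaque enumeration. I50 was taken from linear regression of percent inhibition against log concentration.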

Human alphaherpesvirus 1 = test: Inhibitory concentration against HSV-1 in plaque reduction assay
[3] = Cytotoxicity against human neoplastic cell line(KB cells); type: functional, cell-based; details: read-out: I50
Outline: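 KB cells (human epidermoid oral carcinoma) grown in MEM with Hanks salts plus 5% fetal bovine serum. Uptake of radioactive precursors into DNA, RNA and protein was measured. I50 values came from linear regression of percent inhibition against log concentration. The three I50 values (DNA, RNA, protein) were averaged. Positive controls were acyclovir, ganciclovir and vidarabine.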

[4] = Inhibition against human neoplastic cell line(KB cells); type: functional, cell-based; details: read-out: I50
Outline: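 KB cells (human epidermoid oral carcinoma) grown in MEM with Hanks salts plus 5% fetal bovine serum. Cytotoxicity read as inhibition of radioactive precursor incorporation into DNA, RNA and protein. I50 for each of the three came from linear regression of percent inhibition against log drug concentration, and the three I50s were averaged. Highest concentration tested 100 μM.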

Human betaherpesvirus 5 [5] = test: Inhibitory concentration against human cytomegalovirus (HCMV) in plaque reduction assay at 100 uM concentration; type: functional, organism-based; details: read-out: I50; outline: as §1

Structure (SMILES) | IC50 [1] [µM] | IC50 (Human betaherpesvirus 5 [2]) [µM] | IC50 (HFF) [µM] | IC50 (Human alphaherpesvirus 1) [µM] | IC50 (Human betaherpesvirus 5 [2]; read-out: I50) [µM] | IC50 (HFF; read-out: I50) [µM] | also measured
CNc1ncnc2c1c(Cl)cn2COCCO | > 100 | > 100 | > 100 | > 100 | – | – | –
Nc1nc2c(ncn2COC(CO)CO)c(=O)[nH]1 [GANCICLOVIR] | > 100 | 8.8 | > 100 | 3 | – | – | –
CN(C)c1ncnc2c1ccn2[C@@H]1O[C@H](CO)[C@@H](O)[C@H]1O | – | – | – | – | 1.2 | 2 | –
CNc1ncnc2c1ccn2[C@@H]1O[C@H](CO)[C@@H](O)[C@H]1O | – | 37 | > 100 | – | – | – | –
CNc1ncnc2c1ccn2COCCO | > 100 | > 100 | > 100 | > 100 | – | – | –
CCNc1ncnc2c1c(Br)cn2COCCO | > 320 | > 100 | > 100 | > 320 | – | – | –
OCCOCn1cc(Br)c2c(Cl)ncnc21 | > 100 | > 100 | > 100 | > 100 | – | – | –
C[Se]c1ncnc2c1ccn2C1O[C@H](CO)[C@@H](O)[C@H]1O (some centres undefined) | – | 4 | 1.5 | – | – | – | –
Nc1ncnc2c1c(I)cn2[C@@H]1O[C@H](CO)[C@@H](O)[C@H]1O [IODOTUBERCIDIN] | – | – | – | – | 0.4 | 2 | IC50 [3]: 2.1 µM
OC[C@H]1OC(n2cc(Br)c3c(Cl)ncnc32)[C@H](O)[C@@H]1O (some centres undefined) | – | – | – | – | 29 | 31 | –
OC[C@H]1OC(n2ccc3c(SC4C=CC=CC=C4)ncnc32)[C@H](O)[C@@H]1O (some centres undefined) | – | > 100 | > 100 | – | – | – | –
Nc1ncnc2c1ccn2[C@@H]1O[C@H](CO)[C@@H](O)[C@H]1O [TUBERCIDIN] | – | 0.5 | 0.4 | – | – | – | IC50 [3]: 0.6 µM
OC[C@H]1OC(n2cc(Br)c3cncnc32)[C@H](O)[C@@H]1O (some centres undefined) | – | – | – | – | 23 | 31 | –
Nc1nc2c(ncn2COCCO)c(=O)[nH]1 [ACYCLOVIR] | > 100 | 63 | > 100 | 2.6 | – | – | –
COc1ncnc2c1ccn2[C@@H]1O[C@H](CO)[C@@H](O)[C@H]1O | – | – | – | – | 10 | 46 | –
Nc1ncnc2c1c(Cl)cn2COCCO | > 100 | 16 | > 100 | 77 | – | – | IC50 [4]: 0.82 µM
NNc1ncnc2c1ccn2C1O[C@H](CO)[C@@H](O)[C@H]1O (some centres undefined) | – | – | – | – | 4 | 2 | –
CCNc1ncnc2c1c(Cl)cn2COCCO | > 100 | > 100 | > 100 | > 100 | – | – | –

Structure (SMILES) | IC50 [1] [µM] | IC50 (Human betaherpesvirus 5 [2]) [µM] | IC50 (HFF) [µM] | IC50 (Human alphaherpesvirus 1) [µM] | IC50 (Human betaherpesvirus 5 [2]; read-out: I50) [µM] | IC50 (HFF; read-out: I50) [µM] | also measured
OC[C@H]1O[C@@H](n2cc(I)c3c(Cl)ncnc32)[C@H](O)[C@@H]1O | – | – | – | – | 31 | 13 | –
OCCOCn1cc(I)c2c(Cl)ncnc21 | > 100 | > 100 | > 100 | > 100 | – | – | –
Nc1ncnc2c1c(I)cn2COCCO | > 100 | 24 | 100 | 100 | – | – | IC50 [4]: 1.2 µM
OC[C@H]1OC(n2cc(Br)c3c(S)ncnc32)[C@H](O)[C@@H]1O (some centres undefined) | – | 39 | > 100 | – | – | – | –
OC[C@H]1O[C@@H](n2ccc3c(S)ncnc32)[C@H](O)[C@@H]1O | – | > 100 | > 100 | – | – | – | –
CSc1ncnc2c1c(Br)cn2[C@@H]1O[C@H](CO)[C@@H](O)[C@H]1O | – | > 100 | > 100 | – | – | – | –
Nc1ncnc2c1c(Br)cn2COCCO | > 100 | 3.9 | 100 | 16 | – | – | IC50 [3]: 100 µM
CNc1ncnc2c1c(Br)cn2C1O[C@H](CO)[C@@H](O)[C@H]1O (some centres undefined) | – | – | – | – | > 100 | > 100 | –
O=c1[nH]cnc2c1ccn2[C@@H]1O[C@H](CO)[C@@H](O)[C@H]1O [IMMUNICILLIN H] | – | – | – | – | 3.5 | 10 | –
OCCOCn1cc(Cl)c2c(Cl)ncnc21 | > 100 | > 100 | > 100 | > 100 | – | – | –
CNc1ncnc2c1c(Br)cn2COCCO | > 100 | > 100 | > 100 | > 100 | – | – | –
OC[C@H]1O[C@@H](n2ccc3c(N4CCCCC4)ncnc32)[C@H](O)[C@@H]1O | – | > 100 | > 100 | – | – | – | –
CN(C)c1ncnc2c1c(Br)cn2C1O[C@H](CO)[C@@H](O)[C@H]1O (some centres undefined) | – | 16 | 10 | – | – | – | –
Nc1ncnc2c1c(Cl)cn2[C@@H]1O[C@H](CO)[C@@H](O)[C@H]1O | – | – | – | – | 4.4 | 10 | IC50 [3]: 6.5 µM
COc1ncnc2c1ccn2COCCO | > 100 | – | > 100 | > 100 | – | – | IC50 (Human betaherpesvirus 5 [5]): > 100 µM
Nc1ncnc2c1c(Br)cn2[C@@H]1O[C@H](CO)[C@@H](O)[C@H]1O | – | – | – | – | 0.5 | 4.5 | IC50 [3]: 2.3 µM
OC[C@H]1OC(n2ccc3cncnc32)[C@H](O)[C@@H]1O (some centres undefined) | – | 0.4 | 2 | – | – | – | –
CN(C)c1ncnc2c1ccn2COCCO | > 100 | > 100 | > 100 | > 100 | – | – | –
